ChEMBL document CHEMBL1145563, “Monoglycerides from the brown alga Sargassum sagamianum: Isolation, synthesis, and biological activity” (Bioorg Med Chem Lett, 2008)

What was measured:
[1] = molecular target: T1, Prostaglandin G/H synthase 2 (Homo sapiens) (UniProt P35354); assay: Inhibition of COX2 at 50 uM
T1 sequence (whole entry): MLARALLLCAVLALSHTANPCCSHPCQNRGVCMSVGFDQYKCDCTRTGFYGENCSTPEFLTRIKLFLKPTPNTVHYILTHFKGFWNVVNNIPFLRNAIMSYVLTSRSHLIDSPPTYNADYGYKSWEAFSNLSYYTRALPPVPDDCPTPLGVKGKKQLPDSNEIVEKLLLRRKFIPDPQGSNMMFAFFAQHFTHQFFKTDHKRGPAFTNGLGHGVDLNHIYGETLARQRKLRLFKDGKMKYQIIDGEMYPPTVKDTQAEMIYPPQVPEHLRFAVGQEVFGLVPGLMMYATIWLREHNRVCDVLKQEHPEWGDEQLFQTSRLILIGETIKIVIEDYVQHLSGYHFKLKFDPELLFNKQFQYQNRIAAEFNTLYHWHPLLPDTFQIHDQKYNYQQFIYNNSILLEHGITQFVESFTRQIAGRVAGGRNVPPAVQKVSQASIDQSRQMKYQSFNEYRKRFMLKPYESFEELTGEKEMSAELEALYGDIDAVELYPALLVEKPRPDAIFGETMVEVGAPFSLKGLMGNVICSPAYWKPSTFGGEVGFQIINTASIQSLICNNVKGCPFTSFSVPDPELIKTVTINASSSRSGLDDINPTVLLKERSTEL
How it was run: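 COX-2 activity followed as PGE2 in the medium, measured in triplicate by enzyme immunoassay: samples, enzymatic tracer and specific antiserum incubated overnight at 4 °C, plates washed, Ellman's reagent added, absorbance at 414 nm read after 1–3 h. PGE2 read from a 50–0.39 pg/mL standard curve. Percent inhibition given as mean of three experiments.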

[2] = molecular target: T2, Phospholipase A2, membrane associated (Homo sapiens) (UniProt P14555); assay: Inhibition of sPLA2-2A at 10 uM by coupled enzyme assay
T2 sequence (whole entry): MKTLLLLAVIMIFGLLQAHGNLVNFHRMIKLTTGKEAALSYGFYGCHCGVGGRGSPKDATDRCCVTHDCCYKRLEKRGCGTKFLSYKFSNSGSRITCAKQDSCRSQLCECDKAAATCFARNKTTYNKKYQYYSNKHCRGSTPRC
How it was run: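 Phospholipase A2 activity measured by a coupled enzyme assay with DL-PC as substrate and lipoxygenase as the coupling enzyme. Percent inhibition given as mean of three experiments.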

| inhibition [1] [%] | inhibition [2] [%] | Structure (SMILES) |
| --- | --- | --- |
| 35.6 | 26.1 | CC/C=C/C/C=C/C/C=C\C/C=C/CCCCC(=O)OC[C@@H](O)CO |
| 86.8 | 37.9 | CCCCC/C=C/C/C=C/C/C=C\C/C=C/CCCCCC(=O)OCC(O)CO (stereo unspecified) |
|  | 32 | CC/C=C\C/C=C\C/C=C\CCCCCCCC(=O)OCC(O)CO (stereo unspecified) |
|  | 53.9 | CCCCC/C=C/C/C=C\C/C=C/CCCCCCC(=O)OCC(O)CO (stereo unspecified) |
| 20.5 | 38.1 | CCCCC/C=C/C/C=C\CCCCCCCC(=O)OCC(O)CO (stereo unspecified) |

Further lines, the compound ahead of its results:

| Structure (SMILES) | inhibition [1] [%] | inhibition [2] [%] |
| --- | --- | --- |
| CC/C=C/C/C=C/C/C=C/C/C=C\C/C=C/CCCCCC(=O)OCC(O)CO (stereo unspecified) | 92.9 | 37.4 |
| CC/C=C/C/C=C/C/C=C/C/C=C\C/C=C/C/C=C/CCC(=O)OCC(O)CO (stereo unspecified) | 74.2 | 41.7 |
| CCCCCCCCCCCCCCCCCC(=O)OCC(O)CO (stereo unspecified) | 16.5 | 32.8 |
| CCCCC/C=C/C/C=C\C/C=C/C/C=C/CCCC(=O)OCC(O)CO (stereo unspecified) |  | 33.6 |
| CCCCC/C=C\C/C=C\C/C=C\CCCCC(=O)OCC(O)CO (stereo unspecified) | -6.5 | 38.8 |
| CC/C=C/C/C=C/C/C=C\C/C=C/C/C=C/CCCC(=O)OCC(O)CO (stereo unspecified) | 71.9 | 37.4 |
| CCCCCCCC/C=C\CCCCCCCC(=O)OCC(O)CO (stereo unspecified) | 24.7 | 60.6 |
